Active and inactive are the calls of the source. The rule behind the calls is not given here.
Key:
[1] = biological target: T1, NAD-dependent protein deacylase sirtuin-6 (Homo sapiens, UniProt Q8N6T7); assay: Activation of N-terminal his-tagged human SIRT6 expressed in Escherichia coli M15 [pREP4] assessed as increase in peptide demyristoylation incubated for 120 mins using Ac-EALPKK(Myr)-AMC substrate by FDL assay relative to control
How it was run: (§1)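 Demyristoylation: 1 µM recombinant SIRT6 preincubated with compound for 20 min at 37 °C in 50 mM Tris-HCl pH 8.0, BSA 1 mg/mL, 1 mM DTT, with 10 µM Ac-EALPKK(Myr)-AMC. Fluorescence read. Mean ± s.d., triplicate wells, three independent experiments.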

[2] = biological target: T1, NAD-dependent protein deacylase sirtuin-6; assay: Activation of N-terminal his-tagged human SIRT6 expressed in Escherichia coli M15 [pREP4] assessed as increase in peptide demyristoylation at 100 uM incubated for 120 mins using Ac-EALPKK(Myr)-AMC substrate by FDL assay relative to control
How it was run: as §1, with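 “Ac-EALPKK(Myr)-AMC. Started with 1 mM NAD and run 120 min at 37 °C. Developed 120 min at 37 °C with 5 mg/mL trypsin/8 mM nicotinamide.” for “Ac-EALPKK(Myr)-AMC.”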

[3] = biological target: T1, NAD-dependent protein deacylase sirtuin-6; assay: Activation of N-terminal his-tagged human SIRT6 expressed in Escherichia coli M15 [pREP4] assessed as increase in peptide demyristoylation at 20 uM incubated for 120 mins using Ac-EALPKK(Myr)-AMC substrate by FDL assay relative to control
How it was run: as §1, with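 “Ac-EALPKK(Myr)-AMC. Started with 1 mM NAD and run 120 min at 37 °C. Developed 120 min at 37 °C with 5 mg/mL trypsin/8 mM nicotinamide.” for “Ac-EALPKK(Myr)-AMC.”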

PANC-1 [4] = assay: Antitumor activity against human PANC1 cells xenografted in BALB/c nude mouse assessed as inhibition of tumor growth at 150 mg/kg/day, po for 30 days relative to control; type: functional; conditions: PANC-1, po, 720 h, read-out: TGI
How it was run: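 Female BALB/c nude mice, 6-8 weeks old, injected subcutaneously in the right flank with 5×10^6–1×10^7 PANC-1 cells. At 130-150 mm³, mice randomized into 4 groups (n = 6) and dosed orally once daily for 30 days against vehicle. Tumor volume followed over time. Inhibition rate assessed against control.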

MIA PaCa-2 = assay: Antiproliferative activity against human MIAPaCa2 cells assessed as reduction in cell viability incubated for 72 hrs by MTT assay; type: functional, cell-based; conditions: MIA PaCa-2, 72 h
How it was run: (§2)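 PDAC cells grown in DMEM or RPMI1640 with 10% FBS and penicillin/streptomycin at 37 °C, 5% CO2. Plated in triplicate, then treated with a concentration series for 72 h. Viability read by MTT. IC50 calculated from dose-response curves.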

PANC-1 [5] = assay: Antiproliferative activity against human PANC1 cells assessed as reduction in cell viability incubated for 72 hrs by MTT assay; type: functional, cell-based; conditions: PANC-1, 72 h; how it was run: as §2
BXPC-3 = assay: Antiproliferative activity against human BxPC3 cells assessed as reduction in cell viability incubated for 72 hrs by MTT assay; type: functional, cell-based; conditions: BXPC-3, 72 h; how it was run: as §2
ASPC1 = assay: Antiproliferative activity against human AsPC1 cells assessed as reduction in cell viability incubated for 72 hrs by MTT assay; type: functional, cell-based; conditions: ASPC1, 72 h; how it was run: as §2

T1 sequence (Q8N6T7 whole entry): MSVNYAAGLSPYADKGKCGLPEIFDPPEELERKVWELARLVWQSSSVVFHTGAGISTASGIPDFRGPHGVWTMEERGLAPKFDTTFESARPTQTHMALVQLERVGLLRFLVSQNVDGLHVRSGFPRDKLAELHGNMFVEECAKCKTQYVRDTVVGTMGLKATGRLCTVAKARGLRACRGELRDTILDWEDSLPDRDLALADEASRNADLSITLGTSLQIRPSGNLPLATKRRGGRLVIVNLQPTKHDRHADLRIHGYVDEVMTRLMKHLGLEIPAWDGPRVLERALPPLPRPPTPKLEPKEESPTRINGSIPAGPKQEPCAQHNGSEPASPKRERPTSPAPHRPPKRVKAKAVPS

Compound	EC1.5 [1] [µM]	Activity [2]	Activity [3] [%]	further results
Cc1cc(Nc2cc(CN3CCOCC3)c3nc(C)c(Cc4ccc(Cl)cc4F)n3n2)n[nH]1	118	Active		
COc1ccccc1C(=O)Nc1cc2c(cc1N1CCCCC1)n(C)c(=O)n2C	110	Active		
COc1ccc(-c2cc(C(=O)Nc3ccc(Cl)c(Cl)c3)c3ccccc3n2)cc1OC	27.1	Active	148	
COC(=O)c1cc(NS(=O)(=O)c2cc(Cl)cc(Cl)c2)ccc1S(=O)(=O)Nc1cc(Br)c(F)cc1C				inhibition in vivo at 150 mg/kg/day (PANC-1 [4]): 78%; IC50 (MIA PaCa-2): 55.6 µM; IC50 (PANC-1 [5]): 35.2 µM; IC50 (BXPC-3): 58 µM; IC50 (ASPC1): 50.5 µM
O=C(NC(c1ccccc1)c1ccccn1)c1cc(-c2cc3ccccc3o2)nc2ccccc12 (configuration not stated)	7.59		321	

Now from value to compound, other results behind:

EC1.5 [1] [µM]	Activity [2]	Activity [3] [%]	Compound	further results
228	Active		COC(=O)c1c2c(c3ccccc3c1O)OC(C)(C)C=C2	
6.38		250	COc1ccc(-c2cc(C(=O)Nc3cc(C(F)(F)F)cc(C(F)(F)F)c3)c3ccccc3n2)cc1OC	
3.11		430	O=C(Nc1cc(C(F)(F)F)cc(C(F)(F)F)c1)c1cc(-c2cc3ccccc3o2)nc2ccccc12	
4.86		216	O=C(Nc1cccc(F)c1)c1cc(-c2cc3ccccc3o2)nc2ccccc12	

Reference: ChEMBL document CHEMBL4622973, “Discovery of Potent Small-Molecule SIRT6 Activators: Structure-Activity Relationship and Anti-Pancreatic Ductal Adenocarcinoma Activity” (J Med Chem, 2020)
